Measurements: paper PMC11303814 (Nature Communications, 2024)
Substitutions are numbered along the chain they refer to.

How the values were obtained:
zebra fish P2X4 = conditions: cited from earlier work
human P2X3 = conditions: cited from earlier work
rP2X7-Q143A/I214A = biological target: T1, rP2X7-Q143A/I214A (Rattus norvegicus, UniProt Q64663, I214A/Q143A); experiment: TEVC dose response; type: cell-based; conditions: read-out: EC50 (apparent affinity), mean ± SD, triplicate
T1 sequence (Q64663 1-595 Q143A/I214A): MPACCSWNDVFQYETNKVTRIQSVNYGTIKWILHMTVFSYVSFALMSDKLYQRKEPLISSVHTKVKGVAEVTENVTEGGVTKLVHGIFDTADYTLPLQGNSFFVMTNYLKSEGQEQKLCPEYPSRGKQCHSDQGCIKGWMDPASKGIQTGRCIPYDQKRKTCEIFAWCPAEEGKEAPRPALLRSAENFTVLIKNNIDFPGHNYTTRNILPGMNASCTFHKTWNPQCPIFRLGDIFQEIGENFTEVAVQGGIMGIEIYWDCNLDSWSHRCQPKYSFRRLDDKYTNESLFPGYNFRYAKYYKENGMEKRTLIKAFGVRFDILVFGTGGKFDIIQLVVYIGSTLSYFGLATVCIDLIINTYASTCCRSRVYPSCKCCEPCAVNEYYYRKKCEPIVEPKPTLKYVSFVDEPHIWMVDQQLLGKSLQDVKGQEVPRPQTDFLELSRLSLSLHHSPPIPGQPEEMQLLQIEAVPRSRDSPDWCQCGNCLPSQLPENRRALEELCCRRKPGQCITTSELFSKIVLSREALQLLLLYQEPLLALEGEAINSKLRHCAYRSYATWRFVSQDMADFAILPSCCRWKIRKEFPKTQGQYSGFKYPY
Method in brief: (§1)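 TEVC was run on Xenopus oocytes ~20 h after injection of wild-type or mutant rP2X7 mRNA, in pH 7.4 HEPES buffer with 0.1 mM flufenamic acid. Receptors were facilitated at 100 µM before recording. Dilution series: ATP 1.5 mM–2 µM (7 points), BzATP 300–0.14 µM (8 points). Responses were normalized to the largest concentration, fitted by nonlinear regression for EC50, and averaged across triplicates (mean ± SD).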

rP2X7-R125A/Q143A/I214A = biological target: T2, rP2X7-R125A/Q143A/I214A (Rattus norvegicus, UniProt Q64663, I214A/Q143A/R125A); experiment: TEVC deactivation time; type: cell-based; conditions: after 100 μM ATP or 100 μM BzATP
T2 sequence (Q64663 1-595 R125A/Q143A/I214A): T1 sequence (Q64663 1-595 Q143A/I214A) with R125A
Method in brief: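 Triple-mutant rP2X7 was expressed ~20 h in Xenopus oocytes (50 nL of 10 ng/µL mRNA) and recorded by TEVC in pH 7.4 HEPES buffer containing flufenamic acid. Deactivation followed 100 µM ATP or 100 µM BzATP. τ is the time to 63% return to baseline after washout, from a one- or two-phase decay fit. Triplicate over first to third applications per oocyte; mean ± SD.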

[1] = biological target: T3, full-length wild-type rP2X7 (Rattus norvegicus, UniProt Q64663); experiment: TEVC dose response; type: cell-based; conditions: WT rP2X7, TEVC
T3 sequence (Q64663 1-595): T1 sequence (Q64663 1-595 Q143A/I214A) with A143Q, A214I
Method in brief: as §1

EC50 (rP2X7-Q143A/I214A) [µM]	deactivation lifetime τ (rP2X7-R125A/Q143A/I214A) [s]	higher apparent affinity than ATP (EC50 ratio) [1]	Compound	Kd (zebra fish P2X4) [µM]	Kd (human P2X3) [µM]
290 ± 20	2.4 ± 0.8	–	Nc1ncnc2c1ncn2[C@@H]1O[C@H](COP(=O)(O)OP(=O)(O)OP(=O)(O)O)[C@@H](O)[C@H]1O [ATP]	0.0116 ± 0.0017	0.0028 ± 0.0001
49 ± 4	3.7 ± 0.7	~ 28 fold	BzATP	–	–
